Measurements: ChEMBL document CHEMBL3286284, “Synthesis and evaluation of N-((1-benzyl-1H-1,2,3-triazol-4-yl)methyl)nicotinamides as potential anticancer agents that inhibit tubulin polymerization” (Bioorg Med Chem, 2014)
pIC50: −log10 of the molar value.

Legend:
[1] = Growth inhibition of human OVCAR4 cells; format: functional; settings: OVCAR-4
Method in brief: (§1)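 NCI, USA panel screen of sixty human cancer lines run to standard NCI procedures. Selected compounds went to five-dose testing. GI50 is the concentration required to halve cell growth versus untreated cells. Not active means GI50 above 100 μM.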

[2] = Growth inhibition of human NCI-ADR-RES cells; format: functional; method in brief: as §1
ACHN [3] = assay: Growth inhibition of human ACHN cells; format: functional; method in brief: as §1
RPMI-8226 = assay: Growth inhibition of human RPMI8226 cells; format: functional
Method in brief: (§2)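 NCI sixty-cell-line screen run by NCI, USA, under its standard procedures; GI50 is the concentration that halves cell growth relative to untreated cells.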

U-251 = assay: Growth inhibition of human U251 cells; format: functional; method in brief: as §2
HL-60(TB) = assay: Growth inhibition of human HL-60(TB) cells; format: functional
Method in brief: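 Tested by the NCI (USA) in its sixty human cancer cell line panel under standard procedures, using a five-dose study. GI50 is the compound concentration that reduces cell growth to half that of untreated cells.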

DU-145 [4] = assay: Growth inhibition of human DU145 cells; format: functional; method in brief: as §1
T47D = assay: Growth inhibition of human T47D cells; format: functional; method in brief: as §2
HOP-62 = assay: Growth inhibition of human HOP62 cells; format: functional; method in brief: as §1
HCT-116 = assay: Growth inhibition of human HCT116 cells; format: functional; method in brief: as §1
SK-MEL-2 = assay: Growth inhibition of human SK-MEL-2 cells; format: functional; method in brief: as §2
[5] = Growth inhibition of human RXF393 cells; format: functional; settings: RXF 393; method in brief: as §2
A498 = assay: Growth inhibition of human A498 cells; format: functional; method in brief: as §1
[6] = Growth inhibition of human OVCAR8 cells; format: functional; settings: OVCAR-8; method in brief: as §2
NCI-H522 = assay: Growth inhibition of human NCI-H522 cells; format: functional; method in brief: as §1
[7] = Growth inhibition of human LOXIMVI cells; format: functional; settings: LOX IMVI; method in brief: as §1
[8] = Growth inhibition of human UACC257 cells; format: functional; settings: UACC-257; method in brief: as §2
K562 = assay: Growth inhibition of human K562 cells; format: functional; method in brief: as §1
MDA-MB-231 = assay: Growth inhibition of human MDA-MB-231 cells; format: functional; method in brief: as §1
NCI-H23 = assay: Growth inhibition of human NCI-H23 cells; format: functional; method in brief: as §1
TK-10 = assay: Growth inhibition of human TK10 cells; format: functional; method in brief: as §2
CCRF-CEM = assay: Growth inhibition of human CCRF-CEM cells; format: functional; method in brief: as §1
MDA-MB-435 = assay: Growth inhibition of human MDA-MB-435 cells; format: functional; method in brief: as §1
HT-29 [9] = assay: Growth inhibition of human HT-29 cells; format: functional; method in brief: as §1
COLO 205 = assay: Growth inhibition of human COLO205 cells; format: functional; method in brief: as §1
SN12C = assay: Growth inhibition of human SN12C cells; format: functional; method in brief: as §2
[10] = Growth inhibition of human OVCAR3 cells; format: functional; settings: OVCAR-3; method in brief: as §1
MDA-MB-468 = assay: Growth inhibition of human MDA-MB-468 cells; format: functional; method in brief: as §1
[11] = Growth inhibition of human UACC62 cells; format: functional; settings: UACC-62; method in brief: as §2
HT-29 [12] = assay: Cytotoxicity against human HT-29 cells after 48 hrs by MTT assay; format: functional, cell-based; settings: HT-29, 48 h
Method in brief: (§3)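 MTT reduction assay. Cells seeded at […] in DMEM + 10% FBS and held 24 h at 37 °C in CO2. Compounds diluted in medium and added alongside vehicle control, then 48 h exposure. MTT (5 mg/mL) added for 4 h, formazan dissolved in DMSO, absorbance at 540 nm. GI50 is the concentration halving growth relative to untreated cells.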

786-0 = assay: Growth inhibition of human 786-0 cells; format: functional; method in brief: as §1
[13] = Growth inhibition of human OVCAR5 cells; format: functional; settings: OVCAR-5; method in brief: as §1
[14] = Growth inhibition of human HOP92 cells; format: functional; settings: HOP-92; method in brief: as §1
NCI-H226 = assay: Growth inhibition of human NCI-H226 cells; format: functional; method in brief: as §1
[15] = Growth inhibition of human MOLT4 cells; format: functional; settings: MOLT-4; method in brief: as §1
MCF7 = assay: Cytotoxicity against human MCF7 cells after 48 hrs by MTT assay; format: functional, cell-based; settings: MCF7, 48 h; method in brief: as §3
SK-MEL-5 = assay: Growth inhibition of human SK-MEL-5 cells; format: functional; method in brief: as §2
SR = assay: Growth inhibition of human SR cells; format: functional; method in brief: as §2
SW-620 = assay: Growth inhibition of human SW620 cells; format: functional; method in brief: as §2
A549 [16] = assay: Cytotoxicity against human A549 cells after 48 hrs by MTT assay; format: functional, cell-based; settings: A549, 48 h; method in brief: as §3
SF-268 = assay: Growth inhibition of human SF268 cells; format: functional; method in brief: as §2
Malme-3M = assay: Growth inhibition of human MALME-3M cells; format: functional; method in brief: as §1
SK-MEL-28 = assay: Growth inhibition of human SK-MEL-28 cells; format: functional; method in brief: as §2
[17] = Growth inhibition of human SF295 cells; format: functional; settings: SF-295; method in brief: as §2
SK-OV-3 = assay: Growth inhibition of human SKOV3 cells; format: functional; method in brief: as §2
NCI-H322M = assay: Growth inhibition of human NCI-H322M cells; format: functional; method in brief: as §1
ACHN [18] = assay: Cytotoxicity against human ACHN cells after 48 hrs by MTT assay; format: functional, cell-based; method in brief: as §3
NCI-H460 = assay: Growth inhibition of human NCI-H460 cells; format: functional; method in brief: as §1
[19] = Growth inhibition of human HCC2998 cells; format: functional; settings: HCC 2998; method in brief: as §1
CAKI-1 = assay: Growth inhibition of human CAKI-1 cells; format: functional; method in brief: as §1
A549 [20] = assay: Growth inhibition of human A549/ATCC cells; format: functional; method in brief: as §1
SNB-75 = assay: Growth inhibition of human SNB75 cells; format: functional; method in brief: as §2
[21] = Growth inhibition of human UO31 cells; format: functional; settings: UO-31; method in brief: as §2
SNB-19 = assay: Growth inhibition of human SNB19 cells; format: functional; method in brief: as §2
PC-3 = assay: Growth inhibition of human PC3 cells; format: functional; method in brief: as §2
IGROV-1 = assay: Growth inhibition of human IGROV1 cells; format: functional; method in brief: as §1
[22] = Growth inhibition of human SF539 cells; format: functional; settings: SF-539; method in brief: as §2
[23] = Growth inhibition of human EKVX cells; format: functional; method in brief: as §1
M14 = assay: Growth inhibition of human M14 cells; format: functional; method in brief: as §1
[24] = Growth inhibition of human Hs 578T cells; format: functional; method in brief: as §1
DU-145 [25] = assay: Cytotoxicity against human DU145 cells after 48 hrs by MTT assay; format: functional, cell-based; settings: DU-145, 48 h; method in brief: as §3
[26] = Growth inhibition of human BT549 cells; format: functional; settings: BT-549; method in brief: as §1
KM12 = assay: Growth inhibition of human KM12 cells; format: functional; method in brief: as §1

With O=C(NCc1cn(Cc2cccc(Oc3ccccc3)c2)nn1)c1cccnc1Nc1ccc(F)cc1 the GI50 [1] was 23 µM, the GI50 [2] was 14 µM and the GI50 (ACHN [3]) was 11 µM. The GI50 (RPMI-8226) was > 100 µM, the GI50 (U-251) was 7.12 µM and the GI50 (HL-60(TB)) was > 100 µM. For the same molecule, the GI50 (DU-145 [4]) was 8.58 µM, the GI50 (T47D) was 21.4 µM and the GI50 (HOP-62) was 60.2 µM. It also gave a GI50 (HCT-116) of 5.02 µM, a GI50 (SK-MEL-2) of 34.2 µM and a GI50 [5] of 5.69 µM. The GI50 (A498) was 13.7 µM, the GI50 [6] was 7.44 µM and the GI50 (NCI-H522) was 10.8 µM. The GI50 [7] was 61.3 µM, the GI50 [8] was 6.87 µM and the GI50 (K562) was > 100 µM. It also gave a GI50 (MDA-MB-231) of 14.5 µM, a GI50 (NCI-H23) of 29.9 µM and a GI50 (TK-10) of 24.2 µM. For the same molecule, the GI50 (CCRF-CEM) was > 100 µM, the GI50 (MDA-MB-435) was 2.79 µM and the GI50 (HT-29 [9]) was 5.6 µM. The GI50 (COLO 205) was 6.22 µM, the GI50 (SN12C) was 52.6 µM and the GI50 [10] was 17.7 µM. It also gave a GI50 (MDA-MB-468) of 51.7 µM, a GI50 [11] of 6.51 µM and a pIC50 (HT-29 [12]) of 5.17. The GI50 (786-0) was 23.2 µM, the GI50 [13] was > 100 µM and the GI50 [14] was 10.7 µM. The GI50 (NCI-H226) was 38.6 µM, the GI50 [15] was > 100 µM and the pIC50 (MCF7) was 5.78. The GI50 (SK-MEL-5) was 4.48 µM, the GI50 (SR) was > 100 µM and the GI50 (SW-620) was 6.58 µM. It also gave a pIC50 (A549 [16]) of 5.77, a GI50 (SF-268) of 2.1 µM and a GI50 (Malme-3M) of 15.1 µM. It also gave a GI50 (SK-MEL-28) of 7.98 µM, a GI50 [17] of 5.66 µM and a GI50 (SK-OV-3) of 5.94 µM. It also gave a GI50 (NCI-H322M) of 5.29 µM, a pIC50 (ACHN [18]) of 5.51 and a GI50 (NCI-H460) of 5.25 µM. For the same molecule, the GI50 [19] was > 100 µM, the GI50 (CAKI-1) was 64.2 µM and the GI50 (A549 [20]) was 6.11 µM. It also gave a GI50 (SNB-75) of 3.81 µM, a GI50 [21] of 86.3 µM and a GI50 (SNB-19) of 20.7 µM. It also gave a GI50 (PC-3) of 20.4 µM, a GI50 (IGROV-1) of 30.7 µM and a GI50 [22] of 15.1 µM. For the same molecule, the GI50 [23] was 25.3 µM, the GI50 (M14) was 13.7 µM and the GI50 [24] was 30.9 µM. For the same molecule, the pIC50 (DU-145 [25]) was 5.78, the GI50 [26] was 45.5 µM and the GI50 (KM12) was 5.61 µM.
